Structures are written as SMILES. Calls of active or inactive are those of the source. The calls are words filed in the database; no cut-off is given here. Some results are limits rather than exact numbers.

The subject of one experiment is Col2. The experiment is described as follows: In vivo cytotoxicity against human Col2 cells by hollow fiber assay. The experiment is classed as functional.
The nature of experiment [1]: In vivo cytotoxicity against human RPE1 cells expressing human telomerase reverse transcriptase by hollow fiber assay. Format: functional, TERT-RPE1.
A further experiment deals with KB. The experiment in a line: In vivo cytotoxicity against human KB cells by hollow fiber assay. The experiment is classed as functional.
Experiment [2] concerns HL-60. The experiment is described as follows: (§1) Inhibition of human HL60 cells-derived chymotrypsin-like proteasome activity. The experiment is classed as subcellular. In outline:
(§2)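 Proteasome-enriched fraction from HL-60 cells, prepared by 100 000g spin, then 5% and 12% PEG (w/v) fractionation and 2-fold dilution in 10 mM Tris-EDTA pH 7.5. Fraction at final 50 µg/mL in 155 mM Tris, 10 mM EDTA, pH 7.4. Preincubated with inhibitor 30 min at room temperature, then 10 µM Suc-LLVY-AMC for 1 h. Free AMC read at ex 360/em 460 nm. IC50 reported.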

Experiment [3] can be described thus: as §1. The following applies: hl-60. The experiment is classed as subcellular. In outline:
as §2

The test system of experiment [4] is HL-60. The experiment is described as follows: Inhibition of human HL60 cells-derived chymotrypsin-like proteasome activity at 28 uM. The experiment is classed as subcellular.

`CCCCCCCC/C=C\CCCC[C@@H](OC(C)=O)[C@@H](OC(C)=O)[C@H](COC(C)=O)NC(C)=O`: the ED50 (in the experiment with Col2; in experiment [1]; in the experiment with KB) was above 5 µg/mL each time. For the same compound, the result with HL-60 [2] was inactive.
As usually defined, the IC50 is the concentration at which inhibition is half-maximal. A lower IC50 goes with greater potency. For the compound `CCCCCCCC/C=C\CCCC[C@@H](O)[C@@H](O)C(CO[C@@H]1O[C@H](CO)[C@@H](O)[C@H](O)[C@H]1O)NC(=O)[C@@H](O)CCCCCCCCCCCCCCCCCCCCCC` (stereo not given in full) [SUMATRANOSIDE], the IC50 in experiment [3] was found to be 30 µM.
One may read the inhibition as the share of the control response that was lost under treatment. The low end stands for a response near the control, the high end for a response far below the control. In the experiment with HL-60 [4], `O=C(/C=C/c1ccccc1)O[C@@H]1Cc2c(O)cc3c(c2O[C@@H]1c1ccc(O)c(O)c1)[C@H]1c2c(O)cc(O)cc2O[C@@](c2ccc(O)c(O)c2)(O3)[C@@H]1O` registered an inhibition below 10%.
As to `CCCCCCCCCCCCCCCCCCCCCC[C@@H](OC(C)=O)C(=O)OC`, the ED50 (in the experiment with Col2; in experiment [1]; with KB) was above 5 µg/mL throughout. Also, the result in the experiment on HL-60 [2] was inactive.

The record behind these values is ChEMBL document CHEMBL1148953, “Activity-guided fractionation of the leaves of Ormosia sumatrana using a proteasome inhibition assay” (J Nat Prod, 2004).
